Screens deposited in PubChem BioAssay by NMMLSC.
MEKK3 PB1 HTS: MEKK3-MEK5 PB1 interaction, increase or decrease; AID 1529; binding response (% of control), % at 10 µM; Q99759; bead-based flow cytometry, Alexa488-MEK5 binding to MEKK3; actives lie on both sides; 0 = blocked by unlabeled MEK5, 100 = vehicle; hit rate 1.4% among 290,000;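 active = binding response more than 3 SD above or below the average of its plate-row segment, actives on both sides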;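 also: Alexa488 bead fluorescence after subtracting the streptavidin-only scavenger bead signal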
MEKK2 WT-MEK5: raises or lowers MEK5 binding to wildtype human MEKK2 PB1 domain. Q9Y2U5. bead flow cytometry, Alexa488-MEK5 binding to MEKK2 WT; actives lie on both sides. binding response (% of control), % at 10 µM. hit rate 1.1% among 290,000; in the data active = binding response below about 67% or above about 130%
Efflux pump inh: antifungal efflux pump inhibition, Nile Red retention | S. cerevisiae Candida pump triplex | inhibition, % at 10 µM | hit rate 0.44% among 330,000;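 active = plate passing quality check with inhibition over a set limit, or well fluorescence over plate mean plus 4 SD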;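 also: Nile Red retained in pooled yeast measured as flow cytometry median fluorescence; higher means more Nile Red kept so more efflux inhibition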
MEKK2 mut-MEK5: signal of MEK5 binding to mutant human MEKK2 PB1 domain. bead flow cytometry, Alexa488-MEK5 binding to MEKK2 mutant. percent response, % at 10 µM. hit rate 0.35% among 290,000; in the data active = percent response above about 24%, passing the limit was not always enough
ABCB1 block: human ABCB1 inhibition, ABCG2 as counter-screen | P08183 | CCRF-Adr cells, JC-1 efflux, flow cytometry | inhibition, % at 6.6 µM | hit rate 0.067% among 190,000 | AID 1326; in the data active = inhibition above about 40%;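 also: higher value means more JC-1 retained so stronger ABCB1 efflux block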
ABCG2 block: inhibitors of human ABCG2 transporter, ABCB1 counter-screen. Q9UNQ0. IgMXP3 cells, JC-1 efflux, flow cytometry. inhibition, % at 6.6 µM. hit rate 0.1% among 190,000;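 active = inhibition above 80%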
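Test system: IgMXP3 (ABCG2) plus far-red-tagged CCRF-Adr (ABCB1) cells. Reagent: JC-1 dye as substrate. Timing: 10 min exposure at 25 °C with rotation, no wash. Measured by: flow cytometric JC-1 green MFI at 530 nm. Read-out: percent efflux inhibition, scaled nicardipine 100% to DMSO 0%. Control set: nicardipine and DMSO wells.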
MEKK2wt confirm: raises or lowers MEK5 binding to wildtype human MEKK2, retest; hit rate 2.4% among 5,900; binding response (% of control), % at 10 µM; bead flow cytometry, Alexa488-MEK5 binding to MEKK2 WT; actives lie on both sides; shares compounds with MEKK3 PB1 HTS; AID 1892; in the data active = binding response below about 16% or above about 210%; inactive = in between
MEKK2mut-MEK5: signal of MEK5 binding to mutant human MEKK2, retest. AID 1893. percent response, % at 10 µM. hit rate 2% among 5,900. shares compounds with MEKK3 PB1 HTS. bead flow cytometry, Alexa488-MEK5 binding to MEKK2 mutant; in the data active = percent response mostly above about 71%, no sharp cut-off; inactive = mostly below about 38%;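 also: higher means compound restores mutant binding toward wildtype level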
MEKK3 confirm: confirmation of inhibitors of MEK5 binding to human MEKK3; binding response (% of control), % at 10 µM; AID 1894; bead flow cytometry, Alexa488-MEK5 binding to MEKK3; stronger effect = lower value; shares compounds with MEKK3 PB1 HTS; hit rate 1.8% among 5,900;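 active = binding response below 72% of control, or above a set upper limit, though filed actives all read lower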
Hits are given with their value; . = inactive; / = no result shown; [ ] = another dose, or the depositor's remark. Sampled rows, rich in hits. Any-hit rate of the full collection: about 2.5%.

SMILES	MEKK3 PB1 HTS	MEKK2 WT-MEK5	Efflux pump inh	MEKK2 mut-MEK5	ABCB1 block	ABCG2 block	MEKK2wt confirm	MEKK2mut-MEK5	MEKK3 confirm
Cc1ccc(N/C=C/c2onc(C)c2[N+](=O)[O-])cc1	37[inhibitor]	33[inhibitor]	.	.	/	/	.	.	.
CN(C)S(=O)(=O)c1ccc(/C(O)=C2/C(=O)C(=O)N(CCCN3CCOCC3)C2c2ccncc2)cc1 (centres undefined)	/	/	.	/	/	/	/	/	/
CCOc1cccc(C(=O)Nc2ccc(N3CCCC3)cc2)c1	.	144.0	.	.	/	/	.	.	.
CCC[C@H](N[C@@H](C)C(=O)N1[C@H](C(=O)O)C[C@@H]2CCCC[C@@H]21)C(=O)OCC	/	/	.	/	/	/	/	/	/
COc1cccc2sc3ccc(C#CC4(N)CCCCC4)cc3c(=O)c12	.	136	.	.	/	/	.	.	.
CS(=O)(=O)N1N=C(c2cccs2)CC1c1ccccc1F (centres undefined)	.	-4.0[inhibitor]	.	.	.	.	.	.	.
CC(C)CC(=O)N1CCN(c2ccc(NC(=O)c3ccco3)cc2)CC1	.	.	.	.	/	/	/	/	/
Cc1ccc(-n2nc3c(=O)n(CC(=O)NC4CCCCCC4)nc(C)c3c2C)cc1	.	.	.	.	/	/	/	/	/
CCC1CCCCN1C(=O)CSC1=NN2CCCC(=O)N=C2S1 (centres undefined)	132	.	.	.	/	/	.	.	.
Cc1cc(C)c(NC(=O)CNC(=O)c2ccccc2OCc2c(C)noc2C)c(C)c1	/	/	.	/	/	/	/	/	/
CCOC(=O)c1c(NC(C)=O)sc2c(O)c(Br)cc(Br)c12	132	.	.	.	.	.	.	.	.
O=C(CN1C(=O)CSc2ccccc21)NC1CCCC1	/	/	.	/	.	.	/	/	/
COc1ccc(-n2cccc2/C=C2/NC(=O)N(c3cccc(Cl)c3)C2=O)cc1	130	.	.	.	.	.	.	.	.
COc1ccc(C[C@H]2CN3C(=NC[C@@H]3Cc3ccc(O)cc3)N2C[C@H](C)NC(=O)c2ccc(C)c(Br)c2)cc1	.	157	.	80	/	/	4.0[inhibitor]	.	2.0
O=C(O)c1cccc(N/N=C/C2=C(Cl)c3cc(Cl)ccc3SC2)c1	28[inhibitor]	10[inhibitor]	/	.	.	.	.	.	.
COCCN(C(=O)c1snc(C(N)=O)c1N)C(C(=O)NC1CCCCC1)c1ccc(F)cc1 (centres undefined)	.	.	.	.	/	/	/	/	/
Nc1nc(N)nc(-c2cc(O)ccc2O)n1	/	/	.	/	/	/	/	/	/
COC(=O)c1sc(-c2ccc(Cl)cc2)cc1NC(=O)c1ccccc1C(=O)O	66.0[inhibitor]	.	.	.	/	/	.	.	.
CCN(CC)CCC(c1cc(OC)c(OC)c(OC)c1)c1c(OC)cc(OC)c2c(C)cc(=O)oc12 (centres undefined)	.	.	/	.	/	/	/	/	/
CCOc1ccc(-c2cc(CCCC(=O)NCCc3ccccc3)no2)cc1	.	.	.	.	.	.	/	/	/
O=C(N=C1c2ccccc2CN1c1cccc(Cl)c1)c1cccnc1	56.0[inhibitor]	.	.	.	.	.	.	.	.
O=C(NCCCN1CCCCCC1)c1ccc2c(Cl)c3c(nc2c1)CCCC3	.	160	.	.	.	.	.	.	.
COC(=O)C1CCN(C(=O)CN2C(=O)NC(CC(C)C)C2=O)CC1 (centres undefined)	/	/	.	/	/	/	/	/	/
COc1cc2oc(-c3ccc(O)cc3)cc(=O)c2c(O)c1OC	.	.	.	.	/	/	/	/	/
COc1ccc(/C=C(/NC(=O)c2ccco2)C(=O)N2CCCC2=O)cc1	64.0[inhibitor]	59.0[inhibitor]	.	.	.	.	.	.	.
SMILES	MEKK3 PB1 HTS	MEKK2 WT-MEK5	Efflux pump inh	MEKK2 mut-MEK5	ABCB1 block	ABCG2 block	MEKK2wt confirm	MEKK2mut-MEK5	MEKK3 confirm
CCOC(=O)c1c(-c2ccccc2)oc2ccc(OCC(=O)NNC(=O)CCC(=O)O)cc12	5.0[inhibitor]	9.0[inhibitor]	.	.	/	/	.	.	.
C/C(=N/NC(=O)c1ccc(O)cc1)c1cccc([N+](=O)[O-])c1	.	.	.	.	.	.	/	/	/
CCOC(=O)/C(C#N)=C\c1c(OCC)n(CC)c2ccccc12	134	.	.	.	.	.	.	.	.
Cc1ccc(NC(=O)CN(C)S(=O)(=O)c2cccc3cccnc23)c(C)c1	134.0	.	.	.	/	/	.	.	.
CN(C)S(=O)(=O)c1ccc(N2CCCC2)c(C(=O)Nc2ccccc2OC(F)F)c1	.	.	.	.	.	.	/	/	/
COc1ccc([N+](=O)[O-])cc1NC(=O)C1CCCCC1C(=O)O (centres undefined)	.	.	.	.	.	.	/	/	/
Cc1nn(-c2ccccc2)c(Cl)c1CN(C(=O)CCl)c1cccc2ccccc12	.	.	.	.	.	.	/	/	/
CCC(/C=C1\Sc2ccc(OC)cc2N1CC)=C\c1sc2ccc(OC)cc2[n+]1CCCS(=O)(=O)[O-]	56[inhibitor]	6.0[inhibitor]	.	.	.	.	17[inhibitor]	.	64
COc1ccccc1N1CCN(S(=O)(=O)c2ccc(Cl)s2)CC1	0.0[inhibitor]	-4.0[inhibitor]	.	.	.	.	.	.	56.0
Cc1cc([N+](=O)[O-])ccc1N(C)C	.	.	.	.	.	.	/	/	/
CCN1CCc2c(sc(NC(=O)c3cc4ccccc4cc3OC)c2C(N)=O)C1	.	149	.	26	/	/	.	.	.
COc1cc2c(C(=O)NCCN(C)C)cn(CC(C)C)c(=O)c2cc1OC	.	.	.	.	/	/	/	/	/
Nc1n[nH]c(-c2ccc([N+](=O)[O-])cc2[N+](=O)[O-])n1	.	.	.	.	.	.	/	/	/
C=CC[C@@H](CC(=O)OC(C)(C)C)C(=O)OC[C@H]1CCCN1C(=O)[C@@H](CC=C)CC(=O)N(CCO)Cc1ccccc1	/	/	.	/	/	/	/	/	/
Clc1ccc(CO/N=C2\CCCc3nonc32)cc1	145	.	.	.	.	.	.	.	.
CCC(C)NC(=O)c1cc2cc3ccc(OC)cc3nc2s1 (centres undefined)	126.0	.	.	.	.	.	.	.	.
CCC1(c2ccccc2)NC(=S)N(c2cccc(C)c2C)N1 (centres undefined)	129.0	.	.	.	.	.	.	.	.
